From ChEMBL document CHEMBL4219164, “Design, synthesis and biological evaluation of novel 3-substituted pyrazolopyrimidine derivatives as potent Bruton's tyrosine kinase (BTK) inhibitors” (Bioorg Med Chem, 2018)

Legend:
[1] = tested on: Raji; assay: Antiproliferative activity against human Raji cells after 48 hrs by CCK8-based assay; format: functional, cell-based
How it was run: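 CCK-8 viability readout. Cells were seeded at 2000–3000 per well and held 24 h at 37 °C in 5% CO2, then exposed to compound at five concentrations within 1.25–40 μM, each in triplicate. CCK-8 was added for a further 1–4 h and absorbance read at 450 nm, with cell number set to give 0.5–1.2. IC50 was taken as the mean of at least three experiments.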

[2] = biological target: Tyrosine-protein kinase BTK (Homo sapiens, UniProt Q06187); assay: Inhibition of full length human N-terminal GST-tagged BTK (2 to 659 residues) expressed in baculovirus expression system using biotinylated substrate after 50 mins by HTRF assay
[3] = tested on: Ramos; assay: Antiproliferative activity against human Ramos cells after 48 hrs by CCK8-based assay; format: functional, cell-based

Sequence of Tyrosine-protein kinase BTK (Q06187 whole entry, the tested form may be a part): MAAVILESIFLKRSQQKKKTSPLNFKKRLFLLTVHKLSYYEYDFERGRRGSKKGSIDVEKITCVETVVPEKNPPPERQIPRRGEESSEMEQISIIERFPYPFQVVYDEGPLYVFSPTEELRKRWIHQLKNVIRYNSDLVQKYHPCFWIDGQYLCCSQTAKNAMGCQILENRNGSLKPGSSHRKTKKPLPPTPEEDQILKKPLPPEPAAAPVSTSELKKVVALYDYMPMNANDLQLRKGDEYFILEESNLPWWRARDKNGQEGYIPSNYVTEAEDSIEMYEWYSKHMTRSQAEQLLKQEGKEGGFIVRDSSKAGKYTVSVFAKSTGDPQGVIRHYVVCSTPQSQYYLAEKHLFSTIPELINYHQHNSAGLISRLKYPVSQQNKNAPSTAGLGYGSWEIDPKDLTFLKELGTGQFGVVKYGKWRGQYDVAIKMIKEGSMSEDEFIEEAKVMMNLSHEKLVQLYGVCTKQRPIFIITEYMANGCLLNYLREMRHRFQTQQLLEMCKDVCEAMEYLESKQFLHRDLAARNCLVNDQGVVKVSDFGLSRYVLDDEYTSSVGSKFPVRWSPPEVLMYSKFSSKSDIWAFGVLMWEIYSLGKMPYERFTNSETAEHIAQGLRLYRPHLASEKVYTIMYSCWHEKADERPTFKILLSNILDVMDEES

SMILES | IC50 [1] [µM] | IC50 [2] [µM] | IC50 [3] [µM]
C=CC(=O)N1CCC[C@@H](n2nc(-c3ccc(Oc4ccccc4)cc3)c3c(N)ncnc32)C1 [IBRUTINIB] | 1.49 | – | –
C=CC(=O)N1CCC[C@@H](n2nc(/C=C/COc3ccccc3)c3c(N)ncnc32)C1 | – | 0.0113 | –
C=CC(=O)N1CCC[C@@H](n2nc(CCCOc3ccccc3)c3c(N)ncnc32)C1 | – | 0.0222 | –
C=CC(=O)N1CCC[C@@H](n2nc(C#CCOc3cccc(C)c3)c3c(N)ncnc32)C1 | – | 0.0208 | –
C=CC(=O)N1CCC[C@@H](n2nc(C#CCOc3cccc(C(F)(F)F)c3)c3c(N)ncnc32)C1 | – | 0.209 | –
C=CC(=O)N1CCC[C@@H](n2nc(C#CCCOc3ccccc3)c3c(N)ncnc32)C1 | – | 0.0398 | –
C=CC(=O)N1CCC[C@@H](n2nc(C#CCOc3cccc(Cl)c3)c3c(N)ncnc32)C1 | 2.28 | 0.0181 | > 40
C=CC(=O)N1CCC[C@@H](n2nc(C#CCOc3cccc(OC)c3)c3c(N)ncnc32)C1 | 1.69 | 0.00984 | > 40
C=CC(=O)N1CCC[C@@H](n2nc(C#CCc3ccccc3)c3c(N)ncnc32)C1 | – | 0.102 | –
C=CC(=O)N1CCC[C@@H](n2nc(C#CCOc3ccc(C)cc3)c3c(N)ncnc32)C1 | – | 0.0269 | –
C=CC(=O)N1CCC[C@@H](n2nc(C#CCOc3ccccc3OC)c3c(N)ncnc32)C1 | – | 0.0382 | –
C=CC(=O)N1CCC[C@@H](n2nc(C#CCSc3ccccc3)c3c(N)ncnc32)C1 | 2.72 | 0.011 | 37.2
C=CC(=O)N1CCC[C@@H](n2nc(C#CCCc3ccccc3)c3c(N)ncnc32)C1 | 1.62 | 0.0159 | > 40
C=CC(=O)N1CCC[C@@H](n2nc(C#CCNc3ccccc3)c3c(N)ncnc32)C1 | > 40 | 0.0181 | 18.2
C=CC(=O)N1CCC[C@@H](n2nc(C#CCOc3cccc(C(C)C)c3)c3c(N)ncnc32)C1 | – | 0.0454 | –
C=CC(=O)N1CCC[C@@H](n2nc(C#CCOc3ccc(OC)cc3)c3c(N)ncnc32)C1 | – | 0.0896 | –
C=CC(=O)N1CCC[C@@H](n2nc(/C=C\COc3ccccc3)c3c(N)ncnc32)C1 | > 40 | 0.0232 | 14.6
C=CC(=O)N1CCC[C@@H](n2nc(C#CCOc3ccccc3C)c3c(N)ncnc32)C1 | – | 0.0492 | –
C=CC(=O)N1CCC[C@@H](n2nc(C#CCOc3ccccc3)c3c(N)ncnc32)C1 | 1.8 | 0.00795 | 8.91
